Assay results as given in ChEMBL document CHEMBL1128519, “Semisynthetic chemical modification of the antifungal lipopeptide echinocandin B (ECB): structure-activity studies of the lipophilic and geometric parameters of polyarylated acyl analogs of ECB” (J Med Chem, 1995).
Converted amounts (≈) assume the structure as drawn. Numbered stars: 1 amine (or outer) side, 2 acyl side, 3 side chain; on linkers, the order of the positions; unused ones are H or OH. Bridge positions count the residues as written; N and C are the ends. Square brackets hold non-standard residues; d marks the D form. Peptide text beside a SMILES is read from it. * marks the point of attachment. Orn(4R-OH,5R-OH) = O=C([C@H](C[C@@H](O)[C@@H](O)N[*:3])N[*:1])[*:2]; hTyr(3S-OH,4S-OH) = N[C@H](C(=O)O)[C@H](O)[C@@H](O)c1ccc(O)cc1; X3 = CC(C)(C)OCCOc1ccc(C#Cc2ccc(-c3ccc(C(=O)*)cc3)cc2)cc1; X4 = CC(C)(C)OCCOc1ccc(-c2ccc(-c3ccc(C(=O)*)cc3)cc2)cc1; X1 = O=C(c1ccc(-c2ccc(-c3ccc(-c4ccccc4)cc3)cc2)cc1)*; X6 = CCCCOCCOc1ccc(-c2ccc(-c3ccc(C(=O)*)cc3)cc2)cc1; X7 = CCCCCCOc1ccc(-c2ccc(-c3ccc(C(=O)*)cc3)cc2)cc1; X2 = CCCOc1ccc(C#Cc2ccc(-c3ccc(C(=O)*)cc3)cc2)cc1; Pro(3S-OH,4S-Me) = C[C@H]1CN[C@H](C(=O)O)[C@H]1O; X5 = O=C(c1ccc(C#Cc2ccc(C#Cc3ccccc3)cc2)cc1)*; X8 = O=C(c1ccc(-c2ccc(C#Cc3ccccc3)cc2)cc1)*; Hyp = O=C(O)[C@@H]1C[C@@H](O)CN1

Key:
[1] = target: Beta-1,3-glucan synthase (Candida albicans) (UniProt O13428); assay: In vitro inhibition of glucan synthase obtained from Candida albicans at a concentration of 10 ug/mL.
How it was run: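 Purified, solubilized β-(1,3)-D-glucan synthase prepared from C. albicans. Percent inhibition measured at 10 µg/mL compound, single determination.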

Candida albicans [2] = assay: In vivo antifungal activity administered intraperitoneally against Candida albicans infections in mice.; type: functional; conditions: ip
How it was run: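 Male ICR mice (18-20 g), X-irradiated with 400 r 24 h before iv tail-vein infection with 2 × 10^6 C. albicans A26 cells in saline. Compounds suspended in β-cyclodextrin, given parenterally at 0, 4, 24 and 48 h post-infection. 10 mice per dose, top dose 10 mg/kg with 2-fold dilutions down to 0.039 mg/kg. 7-day survival; ED50 by Reed-Muench.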

Candida albicans [3] = assay: Antifungal activity against Candida albicans; type: functional
How it was run: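 Broth microdilution, C. albicans A26 (ATCC 62342) grown on Sabouraud dextrose agar at 35 °C; inoculum 1 × 10^5 conidia/mL in antibiotic 3 broth. Compounds dissolved at 1.0 mg/mL in methanol, 2-fold serial dilutions from 80 µg/mL, duplicate. Read after 48 h at 35 °C. MIC = lowest concentration completely inhibiting visible growth.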

Candida albicans [4] = assay: In vivo antifungal activity administered orally against Candida albicans infections in mice.; type: functional; conditions: po
How it was run: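 X-irradiated (400 r, 24 h prior) male ICR mice infected iv with 2 × 10^6 C. albicans A26 cells. Oral gavage in cremophor (5%)/linoleic acid (8%)/water vehicle, b.i.d. × 4 starting immediately post-infection. 10 mice per dose level. Study ends at day 7; ED50 = dose giving 50% survival, by Reed-Muench.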

Sequence of Beta-1,3-glucan synthase (Candida albicans) (O13428 as listed by the source): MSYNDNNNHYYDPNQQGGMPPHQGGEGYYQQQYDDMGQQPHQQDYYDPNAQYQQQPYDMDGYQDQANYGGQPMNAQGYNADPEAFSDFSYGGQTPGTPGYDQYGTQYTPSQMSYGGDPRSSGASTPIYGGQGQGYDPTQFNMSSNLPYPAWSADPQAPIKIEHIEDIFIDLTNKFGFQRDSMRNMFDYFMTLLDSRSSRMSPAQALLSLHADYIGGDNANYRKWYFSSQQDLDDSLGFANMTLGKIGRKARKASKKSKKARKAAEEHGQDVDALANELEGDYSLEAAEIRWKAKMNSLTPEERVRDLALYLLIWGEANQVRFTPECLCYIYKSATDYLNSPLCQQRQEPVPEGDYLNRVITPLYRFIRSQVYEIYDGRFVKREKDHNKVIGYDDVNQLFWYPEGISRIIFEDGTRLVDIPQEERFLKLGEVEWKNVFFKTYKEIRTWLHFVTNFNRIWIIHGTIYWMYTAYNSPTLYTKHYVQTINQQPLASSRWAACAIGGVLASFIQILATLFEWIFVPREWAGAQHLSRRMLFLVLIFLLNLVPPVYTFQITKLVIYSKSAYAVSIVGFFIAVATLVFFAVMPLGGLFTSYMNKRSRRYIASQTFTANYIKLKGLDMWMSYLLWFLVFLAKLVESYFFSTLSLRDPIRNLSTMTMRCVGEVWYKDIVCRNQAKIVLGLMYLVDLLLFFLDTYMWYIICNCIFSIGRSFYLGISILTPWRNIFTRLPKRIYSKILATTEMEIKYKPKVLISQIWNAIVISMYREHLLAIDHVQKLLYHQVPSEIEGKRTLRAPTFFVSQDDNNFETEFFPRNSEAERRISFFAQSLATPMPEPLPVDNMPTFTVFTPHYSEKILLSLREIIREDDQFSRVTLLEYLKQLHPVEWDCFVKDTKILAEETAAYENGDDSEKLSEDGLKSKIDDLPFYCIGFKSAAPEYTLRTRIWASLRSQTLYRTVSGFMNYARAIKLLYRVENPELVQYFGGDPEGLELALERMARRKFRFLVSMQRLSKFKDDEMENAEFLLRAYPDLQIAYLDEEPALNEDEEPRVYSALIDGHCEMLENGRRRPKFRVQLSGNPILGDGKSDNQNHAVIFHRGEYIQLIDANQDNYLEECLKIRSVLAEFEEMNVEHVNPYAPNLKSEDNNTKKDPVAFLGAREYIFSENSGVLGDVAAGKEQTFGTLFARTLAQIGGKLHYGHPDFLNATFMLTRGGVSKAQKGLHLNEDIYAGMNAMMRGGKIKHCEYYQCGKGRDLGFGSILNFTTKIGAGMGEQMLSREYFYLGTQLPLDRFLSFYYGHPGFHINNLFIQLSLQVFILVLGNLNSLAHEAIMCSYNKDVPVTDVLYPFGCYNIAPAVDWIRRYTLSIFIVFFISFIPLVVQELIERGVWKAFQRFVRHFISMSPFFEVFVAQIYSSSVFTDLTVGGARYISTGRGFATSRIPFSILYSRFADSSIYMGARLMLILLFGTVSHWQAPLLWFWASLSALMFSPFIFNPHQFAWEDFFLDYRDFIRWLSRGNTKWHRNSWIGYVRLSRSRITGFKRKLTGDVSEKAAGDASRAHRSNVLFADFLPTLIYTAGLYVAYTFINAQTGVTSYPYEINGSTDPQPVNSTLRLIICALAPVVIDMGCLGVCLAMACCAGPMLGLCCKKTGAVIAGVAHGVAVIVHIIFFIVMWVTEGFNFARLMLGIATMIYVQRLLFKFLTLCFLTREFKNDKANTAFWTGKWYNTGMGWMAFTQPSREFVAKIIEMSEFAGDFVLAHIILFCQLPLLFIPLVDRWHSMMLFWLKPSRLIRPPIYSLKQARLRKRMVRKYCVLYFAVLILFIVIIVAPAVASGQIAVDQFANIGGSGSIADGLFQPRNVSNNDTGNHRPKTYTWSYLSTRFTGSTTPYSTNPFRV

| Structure (SMILES) | inhibition [1] [%] | ED50 (Candida albicans [2]) [mg/kg] | MIC (Candida albicans [3]) [µg/mL] | ED50 (Candida albicans [4]) [mg/kg] |
| --- | --- | --- | --- | --- |
| C[C@@H](O)[C@@H]1NC(=O)[C@H]([C@H](O)[C@@H](O)c2ccc(O)cc2)NC(=O)[C@@H]2C[C@@H](O)CN2C(=O)[C@H]([C@@H](C)O)NC(=O)[C@@H](NC(=O)c2ccc(-c3ccc(-c4ccc(-c5ccccc5)cc4)cc3)cc2)C[C@@H](O)[C@@H](O)NC(=O)[C@@H]2[C@@H](O)[C@@H](C)CN2C1=O (X1-[Orn(4R-OH,5R-OH)]T[Hyp][hTyr(3S-OH,4S-OH)]T[Pro(3S-OH,4S-Me)]; lactam 1-C) | 74.7 | 0.4 | < 0.01 | 39.7 |
| CCCOc1ccc(C#Cc2ccc(-c3ccc(C(=O)N[C@H]4C[C@@H](O)[C@@H](O)NC(=O)[C@@H]5[C@@H](O)[C@@H](C)CN5C(=O)[C@H]([C@@H](C)O)NC(=O)[C@H]([C@H](O)[C@@H](O)c5ccc(O)cc5)NC(=O)[C@@H]5C[C@@H](O)CN5C(=O)[C@H]([C@@H](C)O)NC4=O)cc3)cc2)cc1 (X2-[Orn(4R-OH,5R-OH)]T[Hyp][hTyr(3S-OH,4S-OH)]T[Pro(3S-OH,4S-Me)]; lactam 1-C) | 83.5 | 0.4 | < 0.01 | 7 |
| C[C@@H](O)[C@@H]1NC(=O)[C@H]([C@H](O)[C@@H](O)c2ccc(O)cc2)NC(=O)[C@@H]2C[C@@H](O)CN2C(=O)[C@H]([C@@H](C)O)NC(=O)[C@@H](NC(=O)c2ccc(-c3ccc(C#Cc4ccc(OCCOC(C)(C)C)cc4)cc3)cc2)C[C@@H](O)[C@@H](O)NC(=O)[C@@H]2[C@@H](O)[C@@H](C)CN2C1=O (X3-[Orn(4R-OH,5R-OH)]T[Hyp][hTyr(3S-OH,4S-OH)]T[Pro(3S-OH,4S-Me)]; lactam 1-C) | 82.4 | 0.2 | 0.02 (≈ 0.0167 µM) | 7.6 |
| C[C@@H](O)[C@@H]1NC(=O)[C@H]([C@H](O)[C@@H](O)c2ccc(O)cc2)NC(=O)[C@@H]2C[C@@H](O)CN2C(=O)[C@H]([C@@H](C)O)NC(=O)[C@@H](NC(=O)c2ccc(-c3ccc(-c4ccc(OCCOC(C)(C)C)cc4)cc3)cc2)C[C@@H](O)[C@@H](O)NC(=O)[C@@H]2[C@@H](O)[C@@H](C)CN2C1=O (X4-[Orn(4R-OH,5R-OH)]T[Hyp][hTyr(3S-OH,4S-OH)]T[Pro(3S-OH,4S-Me)]; lactam 1-C) | 76.1 | 0.4 | 0.06 (≈ 0.0513 µM) | 21.3 |
| C[C@@H](O)[C@@H]1NC(=O)[C@H]([C@H](O)[C@@H](O)c2ccc(O)cc2)NC(=O)[C@@H]2C[C@@H](O)CN2C(=O)[C@H]([C@@H](C)O)NC(=O)[C@@H](NC(=O)c2ccc(C#Cc3ccc(C#Cc4ccccc4)cc3)cc2)C[C@@H](O)[C@@H](O)NC(=O)[C@@H]2[C@@H](O)[C@@H](C)CN2C1=O (X5-[Orn(4R-OH,5R-OH)]T[Hyp][hTyr(3S-OH,4S-OH)]T[Pro(3S-OH,4S-Me)]; lactam 1-C) | 81.3 | 4.5 | 0.01 (≈ 0.00907 µM) | 16 |
| CCCCOCCOc1ccc(-c2ccc(-c3ccc(C(=O)N[C@H]4C[C@@H](O)[C@@H](O)NC(=O)[C@@H]5[C@@H](O)[C@@H](C)CN5C(=O)[C@H]([C@@H](C)O)NC(=O)[C@H]([C@H](O)[C@@H](O)c5ccc(O)cc5)NC(=O)[C@@H]5C[C@@H](O)CN5C(=O)[C@H]([C@@H](C)O)NC4=O)cc3)cc2)cc1 (X6-[Orn(4R-OH,5R-OH)]T[Hyp][hTyr(3S-OH,4S-OH)]T[Pro(3S-OH,4S-Me)]; lactam 1-C) | 80.1 | 0.3 | 0.03 (≈ 0.0256 µM) | 13.6 |
| CCCCCCOc1ccc(-c2ccc(-c3ccc(C(=O)N[C@H]4C[C@@H](O)[C@@H](O)NC(=O)[C@@H]5[C@@H](O)[C@@H](C)CN5C(=O)[C@H]([C@@H](C)O)NC(=O)[C@H]([C@H](O)[C@@H](O)c5ccc(O)cc5)NC(=O)[C@@H]5C[C@@H](O)CN5C(=O)[C@H]([C@@H](C)O)NC4=O)cc3)cc2)cc1 (X7-[Orn(4R-OH,5R-OH)]T[Hyp][hTyr(3S-OH,4S-OH)]T[Pro(3S-OH,4S-Me)]; lactam 1-C) | – | 0.8 | 0.03 (≈ 0.026 µM) | 6.8 |
| C[C@@H](O)[C@@H]1NC(=O)[C@H]([C@H](O)[C@@H](O)c2ccc(O)cc2)NC(=O)[C@@H]2C[C@@H](O)CN2C(=O)[C@H]([C@@H](C)O)NC(=O)[C@@H](NC(=O)c2ccc(-c3ccc(C#Cc4ccccc4)cc3)cc2)C[C@@H](O)[C@@H](O)NC(=O)[C@@H]2[C@@H](O)[C@@H](C)CN2C1=O (X8-[Orn(4R-OH,5R-OH)]T[Hyp][hTyr(3S-OH,4S-OH)]T[Pro(3S-OH,4S-Me)]; lactam 1-C) | 75.8 | 0.6 | 0.039 (≈ 0.0362 µM) | 18.8 |
